The record followed here is ChEMBL document CHEMBL4616704, “Discovery of an Atropisomeric PI3Kβ Selective Inhibitor through Optimization of the Hinge Binding Motif” (ACS Med Chem Lett, 2020).

A word on the IC50: it is the concentration at which inhibition is half-maximal. As a reminder, the EC50 is the concentration at which the effect is half-maximal. By bioavailability is commonly meant dose-corrected exposure relative to a reference, in per cent. One may read the Papp B→A as the apparent permeability from the basolateral to the apical side of a cell layer. For orientation: MRT means a mean duration of stay, worked out from the concentration-time curve.

Series [1] is described as follows: Ocular toxicity in Beagle dog assessed as irreversible damage by measuring retinal detachment at 10 to 100 mg/kg/day administered for 7 days by microscopic analysis. The series is classed as organism-based, Canis lupus familiaris. To be noted: in vivo, 168 h.
Series [2] deals with Voltage-gated inwardly rectifying potassium channel KCNH2 (Homo sapiens, UniProt Q12809). Briefly: Inhibition of human ERG. The procedure, abridged:
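Binding-assay format used to measure inhibition of major human CYP450 enzymes and hERG.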

A short description of series [3]: Volume of distribution at steady state in Beagle dog at 1 mg/kg administered as iv infusion for 30 mins and measured after 24 hrs by ESI-LC/MS/MS analysis. The series is classed as ADME, organism-based, Canis lupus familiaris. To be noted: in vivo, read-out: Vdss.
A short description of series [4]: Protein binding in Beagle dog plasma at 1 mg/kg administered as iv infusion for 30 mins and measured after 24 hrs by ESI-LC/MS/MS analysis. The series is classed as ADME, organism-based, Canis lupus familiaris. To be noted: read-out: PPB (converted).
Series [5] in a line: Clearance in human hepatocytes at 1 uM measured up to 250 mins by UHPLC-HRMS analysis. Type of series: ADME, cell-based, Hepatocyte.
The target of series [6] is Phosphatidylinositol 4,5-bisphosphate 3-kinase catalytic subunit beta isoform (Homo sapiens, UniProt P42338). As to the kind of experiment: Inhibition of PI3Kbeta in PTEN-deficient human LNCaP C4-2 cells assessed as reduction in AKT phosphorylation at Ser473 residue after 2 hrs by mesoscale assay. Type of series: cell-based. The essentials:
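Cellular readout: pAKT1 Ser473 normalized to total AKT1, expressed as units pAKT1 Ser473 per nanogram total AKT1; cells treated under serum-free conditions.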

Series [7] is described as follows: Oral bioavailability in Beagle dog at 5 mg/kg dosed via gavage after 24 hrs by ESI-LC/MS/MS analysis. To be noted: in vivo. The series is classed as ADME, organism-based, Canis lupus familiaris.
A short description of series [8]: Protein binding in Sprague-Dawley rat plasma at 1 mg/kg administered as iv infusion for 30 mins and measured after 24 hrs by ESI-LC/MS/MS analysis. The series is classed as ADME, organism-based. To be noted: read-out: PPB (converted).
The nature of series [9]: Apparent permeability across basolateral to apical side in human Caco2 cells at 10 uM after 1 to 2 hrs by LC/MS/MS analysis. To be noted: Caco-2. The series is classed as ADME, cell-based. (In general: Caco-2 cells form a polarised layer with tight junctions and transporters.)
The nature of series [10]: MRT in rhesus monkey at 1 mg/kg administered as iv infusion for 30 mins and measured after 24 hrs by ESI-LC/MS/MS analysis. To be noted: in vivo. Type of series: ADME, organism-based, Macaca mulatta.
A short description of series [11]: MRT in Beagle dog at 1 mg/kg administered as iv infusion for 30 mins and measured after 24 hrs by ESI-LC/MS/MS analysis. The series is classed as ADME, organism-based, Canis lupus familiaris. To be noted: in vivo.

The structures appear in SMILES notation. Bounds are passed on as bounds.

Chain of Phosphatidylinositol 4,5-bisphosphate 3-kinase catalytic subunit beta isoform (P42338 whole entry, canonical isoform): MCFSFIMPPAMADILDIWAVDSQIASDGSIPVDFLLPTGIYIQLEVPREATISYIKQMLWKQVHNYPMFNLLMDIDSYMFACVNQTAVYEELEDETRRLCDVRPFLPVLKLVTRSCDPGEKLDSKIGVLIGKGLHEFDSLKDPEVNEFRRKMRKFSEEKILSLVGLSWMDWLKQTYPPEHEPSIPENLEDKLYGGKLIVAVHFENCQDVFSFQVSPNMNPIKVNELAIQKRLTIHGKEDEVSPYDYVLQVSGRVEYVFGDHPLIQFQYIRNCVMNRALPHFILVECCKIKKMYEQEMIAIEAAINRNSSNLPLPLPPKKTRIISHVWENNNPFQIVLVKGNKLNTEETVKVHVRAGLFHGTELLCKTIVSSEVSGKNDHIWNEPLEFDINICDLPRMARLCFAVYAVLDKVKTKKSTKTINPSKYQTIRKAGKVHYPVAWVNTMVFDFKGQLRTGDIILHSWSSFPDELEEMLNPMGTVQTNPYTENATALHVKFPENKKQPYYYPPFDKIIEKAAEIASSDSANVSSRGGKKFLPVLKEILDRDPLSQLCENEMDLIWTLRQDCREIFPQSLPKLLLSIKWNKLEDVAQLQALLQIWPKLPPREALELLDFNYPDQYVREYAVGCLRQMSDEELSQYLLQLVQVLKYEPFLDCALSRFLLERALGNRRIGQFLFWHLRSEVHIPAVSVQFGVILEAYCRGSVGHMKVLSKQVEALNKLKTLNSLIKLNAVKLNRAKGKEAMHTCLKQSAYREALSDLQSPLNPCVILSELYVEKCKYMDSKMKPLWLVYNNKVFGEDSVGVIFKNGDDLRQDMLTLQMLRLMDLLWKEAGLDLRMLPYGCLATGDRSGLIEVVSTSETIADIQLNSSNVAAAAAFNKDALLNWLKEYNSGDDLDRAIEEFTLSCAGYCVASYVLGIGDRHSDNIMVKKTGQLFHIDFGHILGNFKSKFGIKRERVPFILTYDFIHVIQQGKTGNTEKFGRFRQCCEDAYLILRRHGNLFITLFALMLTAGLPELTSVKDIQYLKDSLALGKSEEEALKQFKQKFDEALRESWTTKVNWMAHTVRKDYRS
Chain of Voltage-gated inwardly rectifying potassium channel KCNH2 (Q12809 whole entry): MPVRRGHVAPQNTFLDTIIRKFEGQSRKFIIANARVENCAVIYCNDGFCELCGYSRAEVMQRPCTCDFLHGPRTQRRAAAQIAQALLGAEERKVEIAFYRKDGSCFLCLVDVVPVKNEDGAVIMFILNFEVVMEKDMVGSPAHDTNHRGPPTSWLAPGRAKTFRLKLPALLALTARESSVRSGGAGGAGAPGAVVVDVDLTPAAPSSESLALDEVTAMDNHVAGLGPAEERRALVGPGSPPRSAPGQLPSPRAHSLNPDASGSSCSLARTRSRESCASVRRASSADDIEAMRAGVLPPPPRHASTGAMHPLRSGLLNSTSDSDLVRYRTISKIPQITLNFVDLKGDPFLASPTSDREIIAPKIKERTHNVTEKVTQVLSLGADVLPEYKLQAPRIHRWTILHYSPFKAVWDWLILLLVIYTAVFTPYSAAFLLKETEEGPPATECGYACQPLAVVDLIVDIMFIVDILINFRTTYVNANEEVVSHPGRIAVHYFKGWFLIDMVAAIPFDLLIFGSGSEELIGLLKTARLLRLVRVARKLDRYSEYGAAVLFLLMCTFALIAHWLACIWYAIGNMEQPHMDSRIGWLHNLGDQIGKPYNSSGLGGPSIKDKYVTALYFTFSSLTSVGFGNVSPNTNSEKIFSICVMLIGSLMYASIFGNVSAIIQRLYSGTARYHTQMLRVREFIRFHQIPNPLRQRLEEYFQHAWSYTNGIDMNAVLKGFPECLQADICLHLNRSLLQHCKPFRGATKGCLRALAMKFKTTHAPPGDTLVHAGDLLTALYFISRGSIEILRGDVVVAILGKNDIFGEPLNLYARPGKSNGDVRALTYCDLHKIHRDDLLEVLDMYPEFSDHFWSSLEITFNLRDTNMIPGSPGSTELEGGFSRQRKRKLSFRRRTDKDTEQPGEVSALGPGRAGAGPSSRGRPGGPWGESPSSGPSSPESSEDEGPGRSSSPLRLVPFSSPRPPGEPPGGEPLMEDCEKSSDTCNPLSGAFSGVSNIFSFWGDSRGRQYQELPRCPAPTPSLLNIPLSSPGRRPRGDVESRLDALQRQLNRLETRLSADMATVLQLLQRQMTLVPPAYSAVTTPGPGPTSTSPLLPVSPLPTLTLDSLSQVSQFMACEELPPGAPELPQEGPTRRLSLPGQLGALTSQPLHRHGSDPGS

Turning to `Cc1nc2c(-c3nnc[nH]3)cc(-c3ccnc(C#N)c3)cc2n1-c1ccnc2c(F)ccc(F)c12`, in series [1], the Activity entry was “Toxic”. This compound also showed a half-maximal inhibitory concentration (IC50) in [2] of more than 25000 nM. Moreover, the Vd in series [3] stood at 2.5 L/kg. Besides, the figures for the fraction unbound at 24 h in series [4] and in series [8] were 0.14 and 0.16, respectively. The compound further gave a CLH at 1 µM in series [5] of 3.17 mL/min/kg. The compound further displayed a CLH in [5] (250 min, 1 µM) of 3 mL/min/kg. In addition, the EC50 in [6] came out at 24 nM. Besides, the bioavailability in [7] was 76%. For the same compound, in series [9], the Papp B→A at 10 µM was 32 ×10⁻⁶ cm/s. For the same compound, the MRT in [10] amounted to 5.5 h; in series [11] it was 7.3 h.
